Source: ChEMBL document CHEMBL5154918, “Synthesis and Biological Characterization of a Series of 2-Sulfonamidebenzamides as Allosteric Modulators of MrgX1” (ACS Med Chem Lett, 2022)

Legend:
[1] = biological target: T1, Mas-related G-protein coupled receptor member X1 (Homo sapiens, UniProt Q96LB2); assay: Positive allosteric modulator activity at human MRGPRX1 expressed in HEK293 cells assessed as maximal efficacy at 5 uM in presence of BAM8-22 by Fluo4-dye based FLIPR assay relative to control; type: cell-based
[2] = biological target: T1, Mas-related G-protein coupled receptor member X1; assay: Positive allosteric modulator activity at human MRGPRX1 expressed in HEK293 cells in presence of BAM8-22 by Fluo4-dye based FLIPR assay; type: cell-based
Outline: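 HEK293 cells expressing MrgX1. Compounds tested in the presence of 10 nM BAM8-22. Emax normalized to control compound ML382; mean ± SEM of n = 2 experiments.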

[3] = Microsomal stability in human liver microsomes assessed as intrinsic clearance; type: ADME, Microsome; settings: read-out: CLH
Outline: (§1)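 Intrinsic clearance measured in human and mouse liver microsomes. Hepatic clearance predicted from it with the well-stirred organ CL model, binding terms excluded.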

[4] = Microsomal stability in mouse liver microsomes assessed as intrinsic clearance; type: ADME, Microsome; settings: read-out: CLH; outline: as §1
[5] = Plasma protein binding in human assessed as unbound fraction; type: ADME, cell-free; settings: read-out: PPB
Outline: (§2)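 Equilibrium dialysis in human and mouse plasma; results expressed as […] fraction unbound.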

[6] = Plasma protein binding in mouse assessed as unbound fraction; type: ADME, cell-free; settings: read-out: PPB; outline: as §2
[7] = Volume of distribution at steady state in Sprague-Dawley rat at 0.25 mg/kg, iv bolus injection administered as cassette dose; type: ADME, organism-based; settings: in vivo, read-out: Vdss
Outline: (§3)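 Male Sprague–Dawley rats, 5-in-1 cassette, 0.25 mg/kg IV of each test article in DMSO:PEG400:EtOH:Saline (5:48:10:37). Plasma sampled at 0.0833, 0.25, 0.5, 1, 3, 4, 8 and 24 h, plus Day 2 at 0.25 h post dose.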

[8] = AUC in Sprague-Dawley rat at 0.25 mg/kg, iv bolus injection administered as cassette dose; type: ADME, organism-based; set-up: dose 0.25 mg/kg, route iv; settings: in vivo; outline: as §3
[9] = Half life in Sprague-Dawley rat at 0.25 mg/kg, iv bolus injection administered as cassette dose; type: ADME, organism-based; settings: in vivo; outline: as §3
[10] = Clearance in Sprague-Dawley rat at 0.25 mg/kg, iv bolus injection administered as cassette dose; type: ADME, organism-based; settings: in vivo; outline: as §3
Translocator protein = Translocator protein (Homo sapiens, UniProt P30536); assay: Binding affinity to peripheral benzodiazepine receptor (unknown origin)
[11] = Drug concentration in Sprague-Dawley rat plasma at 0.25 mg/kg measured up to 48.25 hrs; type: ADME, organism-based
Outline: (§4)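 Brain sampled on Day 2 at 0.25 h, with matching plasma, after a 0.25 mg/kg IV cassette dose (5-in-1) in male Sprague–Dawley rats. Vehicle was DMSO:PEG400:EtOH:Saline (5:48:10:37). Kp is total brain/plasma concentration ratio.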

[12] = Drug concentration in Sprague-Dawley rat brain at 0.25 mg/kg measured up to 48.25 hrs; type: ADME, organism-based; settings: read-out: Ct; outline: as §4
[13] = Ratio of drug concentration in brain to plasma in Sprague-Dawley rat at 0.25 mg/kg measured after 15 mins; type: ADME, organism-based; settings: brain and plasma; outline: as §4
[14] = Half life in mouse at 2 mg/kg, ip administered as discrete dose; type: ADME, organism-based; settings: in vivo
Outline: (§5)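 Discrete (single-compound) mouse PK, dosed IP at 2 mg/kg in 10% DMSO/10% cremophor EL/30% PEG400/50% water. Plasma and brain concentrations measured; brain:plasma ratio reported.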

[15] = Tmax in mouse at 2 mg/kg, ip administered as discrete dose; type: ADME, organism-based; settings: in vivo; outline: as §5
[16] = Cmax in mouse at 2 mg/kg, ip administered as discrete dose; type: ADME, organism-based; set-up: dose 2 mg/kg, route ip; settings: in vivo; outline: as §5
[17] = AUC in mouse at 2 mg/kg, ip administered as discrete dose; type: ADME, organism-based; set-up: dose 2 mg/kg, route ip; settings: in vivo; outline: as §5
[18] = Ratio of drug concentration in brain to plasma in mouse at 2 mg/kg, ip administered as discrete dose; type: ADME, organism-based; settings: brain and plasma, read-out: BPR; outline: as §5
[19] = filed as positive allosteric modulator

T1 sequence (Q96LB2 whole entry): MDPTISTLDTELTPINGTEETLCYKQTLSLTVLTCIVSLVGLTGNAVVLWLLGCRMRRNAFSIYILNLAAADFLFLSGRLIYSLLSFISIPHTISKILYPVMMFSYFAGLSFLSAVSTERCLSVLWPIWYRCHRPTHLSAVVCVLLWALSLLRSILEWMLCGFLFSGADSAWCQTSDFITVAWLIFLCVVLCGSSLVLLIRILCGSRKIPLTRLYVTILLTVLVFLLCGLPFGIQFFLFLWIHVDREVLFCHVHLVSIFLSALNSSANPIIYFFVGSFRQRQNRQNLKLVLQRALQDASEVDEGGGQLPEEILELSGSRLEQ
Sequence of Translocator protein (P30536 whole entry): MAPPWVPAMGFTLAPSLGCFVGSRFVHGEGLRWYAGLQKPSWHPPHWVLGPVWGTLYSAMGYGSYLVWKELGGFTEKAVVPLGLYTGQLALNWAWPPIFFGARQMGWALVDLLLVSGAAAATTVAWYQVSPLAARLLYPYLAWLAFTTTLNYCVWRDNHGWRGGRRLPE

Emax [1, 19]	EC50 [2]	Emax [1]	SMILES	also measured
104%	103 nM	–	CCOc1ccccc1NC(=O)c1cc(C)ccc1NS(=O)(=O)C1CC1	CLint scaled [3]: 75.1 mL/min/kg; CLint scaled [4]: 410 mL/min/kg; fraction unbound [5]: 0.003; fraction unbound [6]: 0.043
89.9%	369 nM	–	Cc1ccc(NS(=O)(=O)C2CC2)c(C(=O)Nc2ccccc2OCC(F)(F)F)c1	–
89.5%	366 nM	–	CCS(=O)(=O)Nc1ccc(Cl)cc1C(=O)Nc1ccccc1OCC(F)(F)F	–
–	–	20.7%	COCCOc1ccccc1NC(=O)c1ccccc1NS(=O)(=O)C1CC1	–
–	–	27%	O=C(Nc1cccc2c1OCCC2)c1ccccc1NS(=O)(=O)C1CC1	–
–	–	0.1%	CCOc1ccccc1NC(=O)c1ncccc1NS(=O)(=O)C1CC1	–
–	–	12.1%	CCOc1ccccc1NC(=O)c1ccncc1NS(=O)(=O)C1CC1	–
73.2%	1090 nM	–	CCOc1ccc(NC(=O)c2ccccc2NS(=O)(=O)C2CC2)c(OCC)c1	–
–	–	2.1%	O=C(Nc1ccc2c(c1)OCCO2)c1ccccc1NS(=O)(=O)C1CC1	–
–	–	-10.5%	CCOc1cc(F)ccc1NC(=O)c1ccccc1NS(=O)(=O)C1CC1	–
83.1%	2830 nM	–	CC(C)Oc1ccccc1NC(=O)c1ccccc1NS(=O)(=O)C1CC1	–
91.4%	1400 nM	–	CCS(=O)(=O)Nc1ccccc1C(=O)Nc1ccc(F)cc1OCC(F)(F)F	CLint scaled [3]: 80 mL/min/kg; CLint scaled [4]: 1210 mL/min/kg; fraction unbound [5]: 0.005; fraction unbound [6]: 0.021
110%	54 nM	–	CCOc1ccccc1NC(=O)c1cc(Cl)ccc1NS(=O)(=O)C1CC1	CLint scaled [3]: 130 mL/min/kg; CLint scaled [4]: 1470 mL/min/kg; fraction unbound [5]: 0.001; fraction unbound [6]: 0.001
59.8%	–	–	O=C(Nc1ccccc1OCC(F)(F)F)c1cc(F)ccc1NS(=O)(=O)C1CC1	–
70.6%	–	–	CCOc1ccccc1NC(=O)c1ccc(NS(=O)(=O)C2CC2)cc1	–
107%	98 nM	–	CCOc1ccccc1NC(=O)c1cc(F)ccc1NS(=O)(=O)CC	CLint scaled [3]: 36 mL/min/kg; CLint scaled [4]: 269 mL/min/kg; fraction unbound [5]: 0.002; fraction unbound [6]: 0.041
127%	13 nM	–	CCOc1ccc(F)cc1NC(=O)c1cc(F)ccc1NS(=O)(=O)C1CC1	Vd [7]: 0.34 L/kg; AUC [8]: 304 ng·h/mL; half-life [9]: 24.6 min; clearance [10]: 14.1 mL/min/kg; Ki (Translocator protein): 71 nM; CLint scaled [3]: 59.4 mL/min/kg; CLint scaled [4]: 980 mL/min/kg; fraction unbound [5]: 0.002; fraction unbound [6]: 0.011; concentration at 48.25 h [11]: 297 ng/mL; concentration at 48.25 h [12]: 55.9 ng/g; Kp at 0.25 h [13]: 0.19; half-life [14]: 7.2 min; Tmax [15]: 10.2 min; Cmax [16]: 1280 ng/mL; AUC [17]: 426 ng·h/mL; Kp [18]: 0.2
–	–	24.2%	CCOC1CCCCC1NC(=O)c1ccccc1NS(=O)(=O)C1CC1 (stereo not given)	–
53.4%	14200 nM	–	O=C(Nc1cccc2occc12)c1ccccc1NS(=O)(=O)C1CC1	–
–	–	14.6%	O=C(Nc1cccc2c1OC(F)(F)O2)c1ccccc1NS(=O)(=O)C1CC1	–
–	–	23.8%	CCOc1cccc2nc(-c3ccccc3NS(=O)(=O)C3CC3)[nH]c12	–
102%	173 nM	–	CCOc1ccccc1NC(=O)c1cc(F)ccc1NS(=O)(=O)C1CC1	CLint scaled [3]: 45.4 mL/min/kg; CLint scaled [4]: 383 mL/min/kg; fraction unbound [5]: 0.004; fraction unbound [6]: 0.041
74%	285 nM	–	CCOc1ccc(F)cc1NC(=O)c1ccccc1NS(=O)(=O)CC	–
58.4%	–	–	CCS(=O)(=O)Nc1ccc(C)cc1C(=O)Nc1ccccc1OCC(F)(F)F	–
–	–	1.9%	CCOc1ccccc1Nc1nn(S(=O)(=O)C2CC2)c2cccnc12	–
118%	206 nM	–	CCOc1ccc(F)cc1NC(=O)c1cc(Cl)ccc1NS(=O)(=O)CC	–
128%	80 nM	–	CCOc1ccc(F)cc1NC(=O)c1cc(C)ccc1NS(=O)(=O)CC	CLint scaled [3]: 69.3 mL/min/kg; CLint scaled [4]: 1000 mL/min/kg; fraction unbound [5]: 0.003; fraction unbound [6]: 0.014
–	–	1.6%	CCOc1cccnc1NC(=O)c1ccccc1NS(=O)(=O)C1CC1	–
89.2%	407 nM	–	CCOc1ccccc1NC(=O)c1cc(Cl)ccc1NS(=O)(=O)CC	–
